Assay [1] concerns the target T1, Retinoic acid receptor alpha (Homo sapiens, UniProt P10276).
T1 sequence (P10276 whole entry): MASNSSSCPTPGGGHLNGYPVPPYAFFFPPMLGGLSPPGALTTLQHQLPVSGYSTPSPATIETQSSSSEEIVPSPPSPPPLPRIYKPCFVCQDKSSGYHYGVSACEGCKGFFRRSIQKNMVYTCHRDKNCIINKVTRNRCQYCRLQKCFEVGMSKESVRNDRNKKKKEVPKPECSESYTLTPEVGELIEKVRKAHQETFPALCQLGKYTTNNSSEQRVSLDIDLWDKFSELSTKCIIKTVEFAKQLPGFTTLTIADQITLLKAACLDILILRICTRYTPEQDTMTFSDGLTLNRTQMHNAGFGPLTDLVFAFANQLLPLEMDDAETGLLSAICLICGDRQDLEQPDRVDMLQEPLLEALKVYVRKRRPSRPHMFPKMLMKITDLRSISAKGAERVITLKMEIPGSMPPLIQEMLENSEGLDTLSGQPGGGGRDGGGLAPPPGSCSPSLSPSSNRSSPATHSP
As to the kind of experiment: (§1) Binding affinity for Retinoic Acid Receptor alpha (RAR alpha). A digest of the protocol:
(§2)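 Competitive binding to individual RAR isoforms with [3H]ATRA as radioligand. IC50 for each receptor divided by the ATRA IC50 and reported as relative IC50 (mean ± SEM). nd means relative IC50 > 1000.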

The target in assay [2] is T2, Retinoic acid receptor alpha (Homo sapiens) (UniProt P10276).
T2 sequence (whole entry): T1 sequence (P10276 whole entry)
Particulars: HL-60.

Assay [3] concerns the target T3, Retinoic acid receptor gamma (Homo sapiens, UniProt P13631).
T3 sequence (P13631 whole entry): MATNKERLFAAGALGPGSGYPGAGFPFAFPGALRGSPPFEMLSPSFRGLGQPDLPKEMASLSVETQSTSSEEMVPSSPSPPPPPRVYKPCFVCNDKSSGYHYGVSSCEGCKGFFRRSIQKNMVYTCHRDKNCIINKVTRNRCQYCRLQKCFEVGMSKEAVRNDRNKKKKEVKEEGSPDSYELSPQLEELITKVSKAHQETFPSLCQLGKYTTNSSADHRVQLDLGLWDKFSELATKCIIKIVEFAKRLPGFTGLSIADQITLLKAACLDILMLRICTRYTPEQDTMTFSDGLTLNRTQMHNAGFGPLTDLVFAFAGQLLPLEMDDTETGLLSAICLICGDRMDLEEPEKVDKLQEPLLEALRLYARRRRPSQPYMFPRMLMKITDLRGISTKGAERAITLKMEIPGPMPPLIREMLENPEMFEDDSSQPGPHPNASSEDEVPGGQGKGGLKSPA
As to the kind of experiment: Binding affinity for Retinoic Acid Receptor gamma (RAR gamma). In outline:
as §2

For assay [4], the target named is T2, Retinoic acid receptor alpha (Homo sapiens). As to the kind of experiment: Transcriptional activation of Retinoic Acid Receptor alpha (RAR alpha). It counts as functional. In outline:
(§3)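 Receptor and reporter vectors were lipofected into COS-1 cells. After 4 h the medium was changed to DMEM/10% FBS for 20 h. Cells were reseeded at 3 × 10⁴/well and compounds added 6 h later, in log dilutions from 3.0 × 10^-6 to 1.0 × 10^-10 M in duplicate. Supernatant PLAP activity was read after 48 h. EC30 (30% of maximal response) was normalized to ATRA.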

Assay [5] deals with T4, Retinoic acid receptor beta (Homo sapiens, UniProt P10826).
T4 sequence (P10826 whole entry): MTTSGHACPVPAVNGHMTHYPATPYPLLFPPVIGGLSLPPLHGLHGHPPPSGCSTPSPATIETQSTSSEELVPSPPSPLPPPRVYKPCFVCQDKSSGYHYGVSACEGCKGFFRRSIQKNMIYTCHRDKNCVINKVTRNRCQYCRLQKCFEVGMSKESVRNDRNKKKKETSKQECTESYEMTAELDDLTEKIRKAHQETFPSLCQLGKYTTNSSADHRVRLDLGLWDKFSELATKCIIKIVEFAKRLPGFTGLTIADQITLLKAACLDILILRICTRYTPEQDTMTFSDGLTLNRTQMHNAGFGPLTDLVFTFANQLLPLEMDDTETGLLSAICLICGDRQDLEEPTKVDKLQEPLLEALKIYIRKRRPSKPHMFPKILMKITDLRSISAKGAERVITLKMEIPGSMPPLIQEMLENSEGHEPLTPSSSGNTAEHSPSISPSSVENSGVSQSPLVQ
Kind of assay: Binding affinity for Retinoic Acid Receptor beta (RAR beta). A digest of the protocol: (§4)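 Competitive binding to each RAR isoform using [³H]ATRA as radioligand. IC50 for each receptor was divided by the ATRA IC50 on the same receptor to give relative IC50 (mean ± SEM). Values were labelled not detectable when relative IC50 > 1000.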

Assay [6] deals with T5, Retinoic acid receptor beta (Homo sapiens) (UniProt P10826).
T5 sequence (whole entry): T4 sequence (P10826 whole entry)
Kind of assay: Transcriptional activation of Retinoic Acid Receptor beta (RAR beta). The class given is functional. In outline: as §3

Assay [7] concerns the target T6, Retinoic acid receptor gamma (Homo sapiens) (UniProt P13631).
T6 sequence (whole entry): T3 sequence (P13631 whole entry)
As to the kind of experiment: (§5) Transcriptional activation of Retinoic Acid Receptor gamma (RAR gamma). The class given is functional. A digest of the protocol: as §3

Assay [8] addresses T6, Retinoic acid receptor gamma (Homo sapiens). Kind of assay: Transcriptional activation in COS-1 cells expressing Retinoic Acid Receptor gamma (RAR gamma). The class given is functional, cell-based. In outline: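 Receptor and reporter vectors were lipofected into COS-1 cells for 4 h, then cultured 20 h in DMEM/10% FBS. Cells were reseeded at 3 × 10⁴ per well. After 6 h, compound was added in log dilutions from 1.0 × 10^-10 to 3.0 × 10^-6 M in duplicate. Supernatant PLAP activity was read after 48 h. EC30 was normalised to ATRA EC30 (mean ± SEM).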

Assay [9] has as its target T5, Retinoic acid receptor beta (Homo sapiens). As to the kind of experiment: Transcriptional activation in COS-1 cells expressing Retinoic Acid Receptor beta (RAR beta). The class given is functional, cell-based. A digest of the protocol:
as §3

The target of assay [10] is T1, Retinoic acid receptor alpha. Kind of assay: Binding affinity for Retinoic Acid Receptor alpha (RAR alpha). In outline:
as §2

Assay [11] deals with T6, Retinoic acid receptor gamma (Homo sapiens). The assay is described as §5. A digest of the protocol:
as §3

For assay [12], the target named is T2, Retinoic acid receptor alpha (Homo sapiens). As to the kind of experiment: Induction of HL-60 cell differentiation at Retinoic Acid Receptor alpha (RAR alpha). It counts as functional, cell-based. A digest of the protocol: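 HL60 cells (1 × 10⁵ in 1 mL RPMI1640) were exposed to compounds for 5 days, in log dilutions from 1.0 × 10^-5 to 1.0 × 10^-12 M in duplicate. Differentiation was read as cell-surface CD11b expression by FACS. Values are averages of at least two experiments.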

In assay [13] the target is T3, Retinoic acid receptor gamma. As to the kind of experiment: Binding affinity for Retinoic acid receptor gamma. A digest of the protocol:
as §4

The target in assay [14] is T2, Retinoic acid receptor alpha (Homo sapiens). Kind of assay: Transcriptional activation in COS-1 cells expressing Retinoic Acid Receptor alpha (RAR alpha). The class given is functional, cell-based. A digest of the protocol:
as §3

The target in assay [15] is T1, Retinoic acid receptor alpha. The description is as §1. The source holds these as a separate data set.
Assay [16] deals with T2, Retinoic acid receptor alpha (Homo sapiens). Particulars: COS-1.

SMILES strings stand for the structures.

Broadly, the IC50 is the midpoint of a concentration-inhibition curve. A lower IC50 goes with greater potency. In general, EC30 refers to the concentration at which the effect reaches the 30% level. Higher therefore signals weaker potency.

`CC1(C)CCC(C)(C)c2nc(-c3cc(-c4ccc(C(=O)O)cc4)cs3)cnc21`: the half-inhibitory concentration (IC50) in assay [1] was 2.4 nM; in assay [3], 2 nM; in [5], 4.5 nM. Also, in assay [2], the ED30 was 9.5 nM. The figures for the EC30 in [4], in assay [6] and in assay [7] were 0.87 nM, 0.5 nM and 0.72 nM, respectively.

As to `CC1(C)CCC(C)(C)c2cc(C(=O)Nc3ccc(C(=O)O)cc3)ccc21`, the EC30 in [8] is 33 nM; in assay [9], 12 nM.

Consider `CC1(C)CCC(C)(C)c2nc(C(=O)Nc3ccc(C(=O)O)cc3)cnc21`, for which the values for the half-inhibitory concentration (IC50) in assay [10] and in [5] were 40 nM and 140 nM, respectively. The ED30 in assay [2] worked out at 0.87 nM. In addition, the concentration for an effect of 30% (EC30) amounted to 0.15 nM in assay [4], 0.4 nM in [6] and 1.6 nM in assay [7].

With `CC1(C)CCC(C)(C)c2nc(-c3c[nH]c(-c4ccc(C(=O)O)cc4)n3)cnc21`, the results for the EC30 in assay [11], in assay [4] and in [6] were 39 nM, 80 nM and 40 nM, respectively. Besides, the ED30 in [12] came out at 20 nM.

In the case of `CC1(C)CCC(C)(C)c2cc(NC(=O)c3ccc(C(=O)O)cc3)ccc21`, the concentration for an effect of 30% (EC30) in assay [8] was 150 nM; in assay [9] it was 48 nM.

On to `CC1(C)CCC(C)(C)c2nc(-c3ccc(-c4ccc(C(=O)O)cc4)o3)cnc21`, for which the IC50 turned out to be 32 nM in [1], 4.6 nM in [3] and 39 nM in assay [5]. This molecule also gave an ED30 in assay [2] of 2.1 nM. The EC30 is 1.8 nM in assay [4], 0.38 nM in assay [6] and 1.5 nM in assay [7].

As to `CC1(C)CCC(C)(C)c2nc(-c3ccc(-c4ccc(C(=O)O)cc4)[nH]3)cnc21`, the IC50 in assay [1] was 2.2 nM; in [13], 310 nM; in [5], 230 nM. Further, the values for the EC30 in [8], in assay [9] and in assay [14] were 20 nM, 2.5 nM and 0.32 nM, respectively. In assay [2], this molecule registered an ED30 of 0.11 nM.

With `CC1(C)CCC(C)(C)c2nc(-c3ccc(-c4ccc(C(=O)O)cc4)s3)cnc21`, the half-inhibitory concentration (IC50) was found to be 130 nM in assay [1], 17 nM in assay [3] and 36 nM in assay [5]. The ED30 in assay [2] worked out at 40 nM. Besides, the values for the EC30 in [4], in assay [6] and in assay [7] were 15 nM, 0.73 nM and 2.1 nM, respectively.

In turn, `CC1(C)CCC(C)(C)c2nc(-c3cc(-c4ccc(C(=O)O)cc4)c[nH]3)cnc21` registered an ED30 in assay [2] of 140 nM. Also, the IC50 in [3] stood at 150 nM. Moreover, the EC30 amounted to 11 nM in [4], 4.5 nM in assay [6] and 1.6 nM in [7].

For `CC1(C)CCC(C)(C)c2nc(-c3csc(-c4ccc(C(=O)O)cc4)n3)cnc21`, the IC50 in assay [1] stood at 83 nM; in [3], 3.6 nM; in assay [5] it was 21 nM. Moreover, the ED30 in assay [2] was found to be 11 nM. Further, the results for the EC30 in assay [4], in assay [6] and in assay [7] were 5.2 nM, 0.39 nM and 0.34 nM, respectively.

As to `Cn1c(-c2ccc(C(=O)O)cc2)ccc1-c1cnc2c(n1)C(C)(C)CCC2(C)C`, the results for the EC30 in assay [11], in assay [4] and in assay [6] were 120 nM, 38 nM and 14 nM, respectively. The ED30 in assay [12] is 240 nM.

In [2], `CC1(C)CCC(C)(C)c2nc(-c3cc(-c4ccc(C(=O)O)cc4)[nH]n3)cnc21` registered an ED30 of 2.1 nM. Further, the EC30 in assay [4] came to 1.7 nM; in assay [6], 0.85 nM; in [7] it was 3.9 nM. The molecule also displayed an IC50 in [5] of 290 nM.

With `CC1(C)CCC(C)(C)c2nc(-c3cc(-c4ccc(C(=O)O)cc4)co3)cnc21`, the IC50 was determined as 19 nM in [1], 27 nM in [3] and 2.5 nM in assay [5]. The same molecule showed an ED30 in assay [2] of 0.21 nM. Moreover, the results for the 30% effect concentration (EC30) in [4], in [6] and in assay [7] were 0.35 nM, 0.18 nM and 0.76 nM, respectively.

As for `CC1(C)CCC(C)(C)c2cc(-c3ccc(-c4ccc(C(=O)O)cc4)[nH]3)ccc21`, the IC50 in [15] came out at 0.45 nM; in assay [13], 21 nM; in assay [5], 100 nM. Also, the EC30 is 3.5 nM in assay [8], 3.9 nM in [9] and 0.34 nM in assay [16]. Also, the ED30 in assay [2] amounted to 0.54 nM.

(Values after ChEMBL document CHEMBL1133091, “Syntheses and structure-activity relationships of 5,6,7, 8-tetrahydro-5,5,8,8-tetramethyl-2-quinoxaline derivatives with retinoic acid receptor alpha agonistic activity” (J Med Chem, 2000).)
